In ChEMBL document CHEMBL1932924, “Design, synthesis, and biological evaluation of 4-phenylpyrrole derivatives as novel androgen receptor antagonists” (Bioorg Med Chem, 2012):
pEC50, pIC50: −log10 of the molar value. Converted amounts (≈) assume the structure as drawn.

Tests used:
Androgen receptor [1] = target: T1, Androgen receptor (Homo sapiens, UniProt P10275); assay: Displacement of [17-alpha-methyl-3H]-mibolerone from human androgen receptor expressed in HEK293 derived FreeStyle293F cells after 3 hrs; assay type: cell-based
T1 sequence (P10275 whole entry): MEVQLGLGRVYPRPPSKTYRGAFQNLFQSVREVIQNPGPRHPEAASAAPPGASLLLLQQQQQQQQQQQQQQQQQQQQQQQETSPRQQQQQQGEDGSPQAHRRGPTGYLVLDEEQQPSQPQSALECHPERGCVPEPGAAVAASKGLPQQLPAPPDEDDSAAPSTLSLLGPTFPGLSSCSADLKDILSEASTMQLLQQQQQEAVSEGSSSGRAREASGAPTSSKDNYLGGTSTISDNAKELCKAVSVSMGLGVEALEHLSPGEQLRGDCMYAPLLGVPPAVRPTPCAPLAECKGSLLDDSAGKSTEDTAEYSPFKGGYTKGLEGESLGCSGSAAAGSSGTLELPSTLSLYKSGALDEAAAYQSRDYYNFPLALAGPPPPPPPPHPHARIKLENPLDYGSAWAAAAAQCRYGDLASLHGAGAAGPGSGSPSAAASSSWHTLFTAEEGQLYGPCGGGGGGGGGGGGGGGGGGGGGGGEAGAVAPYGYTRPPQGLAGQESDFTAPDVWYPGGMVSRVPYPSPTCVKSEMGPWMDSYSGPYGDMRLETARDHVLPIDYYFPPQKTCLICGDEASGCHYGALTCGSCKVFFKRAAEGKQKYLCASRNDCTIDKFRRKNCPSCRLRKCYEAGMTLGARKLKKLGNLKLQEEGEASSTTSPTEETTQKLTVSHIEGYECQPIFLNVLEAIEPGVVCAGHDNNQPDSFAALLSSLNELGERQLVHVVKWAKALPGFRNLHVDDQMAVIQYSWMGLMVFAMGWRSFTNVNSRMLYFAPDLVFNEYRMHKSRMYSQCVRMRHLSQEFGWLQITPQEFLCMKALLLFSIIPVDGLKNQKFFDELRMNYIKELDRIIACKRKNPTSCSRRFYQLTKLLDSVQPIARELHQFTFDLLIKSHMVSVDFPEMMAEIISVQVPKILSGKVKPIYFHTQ

Androgen receptor [2] = target: T1, Androgen receptor; assay: Agonist activity at human androgen receptor expressed in COS7 cells assessed as luciferase activity after 24 hrs by reporter gene assay; assay type: functional, cell-based, COS-7
Androgen receptor [3] = target: T2, Androgen receptor (Homo sapiens, UniProt P10275, T878A); assay: Displacement of [17-alpha-methyl-3H]-mibolerone from human androgen receptor T877A mutant expressed in HEK293 derived FreeStyle293F cells after 3 hrs; assay type: cell-based
T2 sequence (P10275 whole entry T878A): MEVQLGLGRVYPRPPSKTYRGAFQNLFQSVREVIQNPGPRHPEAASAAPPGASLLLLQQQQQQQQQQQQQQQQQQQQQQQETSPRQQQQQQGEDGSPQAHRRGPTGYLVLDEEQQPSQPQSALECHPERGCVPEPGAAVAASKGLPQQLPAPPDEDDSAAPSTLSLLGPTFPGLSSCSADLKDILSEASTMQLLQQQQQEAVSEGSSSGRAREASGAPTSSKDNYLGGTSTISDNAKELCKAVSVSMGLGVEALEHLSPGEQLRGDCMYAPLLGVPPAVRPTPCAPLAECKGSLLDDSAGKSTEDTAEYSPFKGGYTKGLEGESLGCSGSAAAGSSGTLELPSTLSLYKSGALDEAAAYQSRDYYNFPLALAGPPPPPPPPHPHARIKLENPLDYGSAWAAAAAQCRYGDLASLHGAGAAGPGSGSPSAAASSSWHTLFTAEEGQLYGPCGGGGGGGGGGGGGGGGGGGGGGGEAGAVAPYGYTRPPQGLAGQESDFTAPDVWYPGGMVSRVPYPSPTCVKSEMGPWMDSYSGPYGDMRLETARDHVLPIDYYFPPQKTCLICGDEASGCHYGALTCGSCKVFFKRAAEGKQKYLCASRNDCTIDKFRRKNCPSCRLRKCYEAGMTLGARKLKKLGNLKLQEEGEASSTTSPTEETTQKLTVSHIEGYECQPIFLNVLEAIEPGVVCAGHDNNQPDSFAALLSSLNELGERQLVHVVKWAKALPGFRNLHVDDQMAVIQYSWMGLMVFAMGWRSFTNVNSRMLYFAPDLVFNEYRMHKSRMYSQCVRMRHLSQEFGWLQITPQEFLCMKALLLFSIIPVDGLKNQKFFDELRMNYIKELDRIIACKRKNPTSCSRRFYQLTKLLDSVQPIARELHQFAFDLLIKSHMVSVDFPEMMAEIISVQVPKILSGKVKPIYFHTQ

Androgen receptor [4] = target: T2, Androgen receptor; assay: Antagonist activity at human androgen receptor T877A mutant expressed in COS7 cells assessed as inhibition of DHT-induced luciferase activity after 24 hrs by reporter gene assay; assay type: functional, cell-based, COS-7
Androgen receptor [5] = target: T2, Androgen receptor; assay: Agonist activity at human androgen receptor T877A mutant expressed in COS7 cells assessed as luciferase activity after 24 hrs by reporter gene assay; assay type: functional, cell-based, COS-7
Androgen receptor [6] = target: T3, Androgen receptor (Homo sapiens, UniProt P10275, W742C); assay: Antagonist activity at human androgen receptor W741C mutant expressed in COS7 cells assessed as inhibition of DHT-induced luciferase activity after 24 hrs by reporter gene assay; assay type: functional, cell-based, COS-7
T3 sequence (P10275 whole entry W742C): as the sequence (P10275 whole entry T878A) above, with W742C, A878T counted along it

Androgen receptor [7] = target: T3, Androgen receptor; assay: Agonist activity at human androgen receptor W741C mutant expressed in COS7 cells assessed as luciferase activity after 24 hrs by reporter gene assay; assay type: functional, cell-based, COS-7
Androgen receptor [8] = target: T1, Androgen receptor; assay: Antagonist activity at human androgen receptor expressed in COS7 cells assessed as inhibition of DHT-induced luciferase activity after 24 hrs by reporter gene assay; assay type: functional, cell-based, COS-7
[9] = Solubility in aqueous buffer solution at pH 6.8; assay type: physicochemical
Summary of the method: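 DMSO stock added to aqueous buffer at pH 6.8 and incubated. Precipitate removed by filtration; filtrate concentration measured by HPLC.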

Structure (SMILES) | pIC50 (Androgen receptor [1]) | pEC50 (Androgen receptor [2]) | pIC50 (Androgen receptor [3]) | pIC50 (Androgen receptor [4]) | pEC50 (Androgen receptor [5]) | pIC50 (Androgen receptor [6]) | pEC50 (Androgen receptor [7]) | pIC50 (Androgen receptor [8]) | solubility [9] [µg/mL]
CC(=O)c1c(-c2ccc([N+](=O)[O-])cc2)c(C)n(Cc2ccccc2)c1C | 6.41 | < 5.00 | 6.89 | 6.05 | < 5.00 | 5.19 | < 5.00 | 5.34 | –
Cc1cc(-c2ccc([N+](=O)[O-])cc2)c(C)n1Cc1ccccc1 | 8.17 | < 5.00 | 8.66 | 6.68 | < 5.00 | 5.51 | < 5.00 | 6.31 | –
COC(=O)c1c(-c2ccccc2)c(C)n(Cc2ccccc2)c1C | 6.89 | < 5.00 | 7.19 | 5.89 | < 5.00 | 5.43 | < 5.00 | 5.59 | –
COC(=O)c1c(-c2ccc(C#N)cc2)c(C)n(Cc2ccccc2)c1C | 7.57 | < 5.00 | 7.64 | 6.92 | < 5.00 | 6.15 | < 5.00 | 6.57 | –
COC(=O)c1c(-c2ccc(C#N)c(C(F)(F)F)c2)c(C)n(Cc2ccccc2)c1C | 8.41 | < 5.00 | 8.33 | 6.16 | 5.27 | 5.48 | < 5.00 | 6.49 | –
Cc1c(C#N)c(-c2ccc(C#N)cc2)c(C)n1Cc1ccccc1 | 8.85 | < 5.00 | 8.52 | 7.39 | < 5.00 | 6.42 | < 5.00 | 7.40 | 0.35 (≈ 1.12 µM)
Cc1c(C#N)c(-c2ccc(C#N)cc2)c(C)n1Cc1cccnc1 | 8.47 | 5.66 | 7.64 | 6.72 | < 5.00 | 6.74 | 5.44 | 7.19 | 5.1 (≈ 16.3 µM)
Cc1c(C#N)c(-c2ccc(C#N)cc2)c(C)n1Cc1ccc(Cl)nc1 | 8.05 | < 5.00 | 7.62 | 7.00 | < 5.00 | 6.04 | < 5.00 | 7.35 | 0.83 (≈ 2.39 µM)
Cc1c(C#N)c(-c2ccc(C#N)cc2)c(C)n1Cc1cncc(CO)c1 | 7.85 | < 5.00 | 6.82 | 6.36 | < 5.00 | 6.22 | < 5.00 | 7.00 | 3.5 (≈ 10.2 µM)
Cc1c(-c2ccc(C#N)cc2)c(C#N)cn1Cc1cnc(Cl)c(CO)c1 | 6.31 | < 5.00 | 5.96 | 6.09 | < 5.00 | 5.85 | < 5.00 | 6.49 | –
Cc1c(C#N)c(-c2ccc(C#N)cc2)cn1Cc1cnc(Cl)c(CO)c1 | 7.11 | < 5.00 | 6.80 | 6.04 | < 5.00 | 6.12 | < 5.00 | 6.77 | –
